In ChEMBL document CHEMBL2375313, “Synthesis, in vitro antitumor evaluation and DNA-binding study of novel tetrahydroquinolines and some derived tricyclic and tetracyclic ring systems” (Eur J Med Chem, 2013):

How the values were obtained:
Format in all cases: functional
Hs-578T = assay: Cytotoxicity against human Hs578T cells assessed as growth inhibition at 10 uM after 48 hrs by sulphorhodamine B assay; conditions: read-out: GI
Outline: (§1)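 NCI-60 one-dose screen per the NCI Drug Evaluation Branch protocol. Cells given a single 10 µM concentration with 48 h continuous exposure. Growth estimated by sulphorhodamine B protein assay. Result expressed as percentage growth inhibition relative to untreated growth.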

HL-60(TB) = assay: Cytotoxicity against human HL-60(TB) cells assessed as growth inhibition at 10 uM after 48 hrs by sulphorhodamine B assay; conditions: HL-60, 48 h, read-out: GI
Outline: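 NCI-60 one-dose primary screen run to the Drug Evaluation Branch protocol. Cells are exposed to a single 10 µM concentration for 48 h continuously, and growth is read by SRB protein assay. Data are reported as percent growth of treated cells, expressed as % growth inhibition.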

U-251 = assay: Cytotoxicity against human U251 cells assessed as growth inhibition at 10 uM after 48 hrs by sulphorhodamine B assay; conditions: U-251, 48 h, read-out: GI; outline: as §1
RXF 393 = assay: Cytotoxicity against human RXF393 cells assessed as growth inhibition at 10 uM after 48 hrs by sulphorhodamine B assay; conditions: RXF 393, 48 h, read-out: GI; outline: as §1
SNB-75 = assay: Cytotoxicity against human SNB75 cells assessed as growth inhibition at 10 uM after 48 hrs by sulphorhodamine B assay; conditions: SNB-75, 48 h, read-out: GI; outline: as §1
CCRF-CEM = assay: Cytotoxicity against human CCRF-CEM cells assessed as growth inhibition at 10 uM after 48 hrs by sulphorhodamine B assay; conditions: read-out: GI; outline: as §1
LOX IMVI = assay: Cytotoxicity against human LOXIMVI cells assessed as growth inhibition at 10 uM after 48 hrs by sulphorhodamine B assay; conditions: read-out: GI; outline: as §1
MCF7 = assay: Cytotoxicity against human MCF7 cells assessed as growth inhibition at 10 uM after 48 hrs by sulphorhodamine B assay; conditions: MCF7, 48 h, read-out: GI; outline: as §1
IGROV-1 = assay: Cytotoxicity against human IGROV1 cells assessed as growth inhibition at 10 uM after 48 hrs by sulphorhodamine B assay; conditions: IGROV-1, 48 h, read-out: GI; outline: as §1
HOP-92 = assay: Cytotoxicity against human HOP92 cells assessed as growth inhibition at 10 uM after 48 hrs by sulphorhodamine B assay; conditions: HOP-92, 48 h, read-out: GI; outline: as §1
OVCAR-4 = assay: Cytotoxicity against human OVCAR4 cells assessed as growth inhibition at 10 uM after 48 hrs by sulphorhodamine B assay; conditions: OVCAR-4, 48 h, read-out: GI; outline: as §1
T47D = assay: Cytotoxicity against human T47D cells assessed as growth inhibition at 10 uM after 48 hrs by sulphorhodamine B assay; conditions: read-out: GI; outline: as §1
CAKI-1 = assay: Cytotoxicity against human Caki1 cells assessed as growth inhibition at 10 uM after 48 hrs by sulphorhodamine B assay; conditions: CAKI-1, 48 h, read-out: GI; outline: as §1
HT-29 = assay: Cytotoxicity against human HT-29 cells assessed as growth inhibition at 10 uM after 48 hrs by sulphorhodamine B assay; conditions: HT-29, 48 h, read-out: GI; outline: as §1
HCT-15 = assay: Cytotoxicity against human HCT15 cells assessed as growth inhibition at 10 uM after 48 hrs by sulphorhodamine B assay; conditions: HCT-15, 48 h, read-out: GI; outline: as §1
UO-31 = assay: Cytotoxicity against human UO31 cells assessed as growth inhibition at 10 uM after 48 hrs by sulphorhodamine B assay; conditions: UO-31, 48 h, read-out: GI; outline: as §1
OVCAR-5 = assay: Cytotoxicity against human OVCAR5 cells assessed as growth inhibition at 10 uM after 48 hrs by sulphorhodamine B assay; conditions: OVCAR-5, 48 h, read-out: GI; outline: as §1
NCI/ADR-RES = assay: Cytotoxicity against human NCI/ADR-RES cells assessed as growth inhibition at 10 uM after 48 hrs by sulphorhodamine B assay; conditions: read-out: GI; outline: as §1
MDA-MB-468 = assay: Cytotoxicity against human MDA-MB-468 cells assessed as growth inhibition at 10 uM after 48 hrs by sulphorhodamine B assay; conditions: MDA-MB-468, 48 h, read-out: GI; outline: as §1
K562 = assay: Cytotoxicity against human K562 cells assessed as growth inhibition at 10 uM after 48 hrs by sulphorhodamine B assay; conditions: K562, 48 h, read-out: GI; outline: as §1
M14 = assay: Cytotoxicity against human M14 cells assessed as growth inhibition at 10 uM after 48 hrs by sulphorhodamine B assay; conditions: M14, 48 h, read-out: GI; outline: as §1
RPMI-8226 = assay: Cytotoxicity against human RPMI8226 cells assessed as growth inhibition at 10 uM after 48 hrs by sulphorhodamine B assay; conditions: RPMI-8226, 48 h, read-out: GI; outline: as §1
SF-295 = assay: Cytotoxicity against human SF295 cells assessed as growth inhibition at 10 uM after 48 hrs by sulphorhodamine B assay; conditions: SF-295, 48 h, read-out: GI; outline: as §1
SK-OV-3 = assay: Cytotoxicity against human SKOV3 cells assessed as growth inhibition at 10 uM after 48 hrs by sulphorhodamine B assay; conditions: SK-OV-3, 48 h, read-out: GI; outline: as §1
MOLT-4 = assay: Cytotoxicity against human MOLT4 cells assessed as growth inhibition at 10 uM after 48 hrs by sulphorhodamine B assay; conditions: MOLT-4, 48 h, read-out: GI; outline: as §1
NCI-H522 = assay: Cytotoxicity against human NCI-H522 cells assessed as growth inhibition at 10 uM after 48 hrs by sulphorhodamine B assay; conditions: NCI-H522, 48 h, read-out: GI; outline: as §1
[1] = Cytotoxicity against human EKVX cells assessed as growth inhibition at 10 uM after 48 hrs by sulphorhodamine B assay; conditions: read-out: GI; outline: as §1
SNB-19 = assay: Cytotoxicity against human SNB19 cells assessed as growth inhibition at 10 uM after 48 hrs by sulphorhodamine B assay; conditions: SNB-19, 48 h, read-out: GI; outline: as §1
UACC-62 = assay: Cytotoxicity against human UACC62 cells assessed as growth inhibition at 10 uM after 48 hrs by sulphorhodamine B assay; conditions: UACC-62, 48 h, read-out: GI; outline: as §1
A498 = assay: Cytotoxicity against human A498 cells assessed as growth inhibition at 10 uM after 48 hrs by sulphorhodamine B assay; conditions: A498, 48 h, read-out: GI; outline: as §1
MDA-MB-435 = assay: Cytotoxicity against human MDA-MB-435 cells assessed as growth inhibition at 10 uM after 48 hrs by sulphorhodamine B assay; conditions: MDA-MB-435, 48 h, read-out: GI; outline: as §1
A549 = assay: Cytotoxicity against human A549 cells assessed as growth inhibition at 10 uM after 48 hrs by sulphorhodamine B assay; conditions: A549, 48 h, read-out: GI; outline: as §1
DU-145 = assay: Cytotoxicity against human DU145 cells assessed as growth inhibition at 10 uM after 48 hrs by sulphorhodamine B assay; conditions: DU-145, 48 h, read-out: GI; outline: as §1
PC-3 = assay: Cytotoxicity against human PC3 cells assessed as growth inhibition at 10 uM after 48 hrs by sulphorhodamine B assay; conditions: PC-3, 48 h, read-out: GI; outline: as §1
SF-268 = assay: Cytotoxicity against human SF268 cells assessed as growth inhibition at 10 uM after 48 hrs by sulphorhodamine B assay; conditions: SF-268, 48 h, read-out: GI; outline: as §1
SK-MEL-5 = assay: Cytotoxicity against human SK-MEL-5 cells assessed as growth inhibition at 10 uM after 48 hrs by sulphorhodamine B assay; conditions: SK-MEL-5, 48 h, read-out: GI; outline: as §1
ACHN = assay: Cytotoxicity against human ACHN cells assessed as growth inhibition at 10 uM after 48 hrs by sulphorhodamine B assay; conditions: read-out: GI; outline: as §1
NCI-H23 = assay: Cytotoxicity against human NCI-H23 cells assessed as growth inhibition at 10 uM after 48 hrs by sulphorhodamine B assay; conditions: NCI-H23, 48 h, read-out: GI; outline: as §1
HCT-116 = assay: Cytotoxicity against human HCT116 cells assessed as growth inhibition at 10 uM after 48 hrs by sulphorhodamine B assay; conditions: HCT-116, 48 h, read-out: GI; outline: as §1
SR = assay: Cytotoxicity against human SR cells assessed as growth inhibition at 10 uM after 48 hrs by sulphorhodamine B assay; conditions: read-out: GI; outline: as §1
SK-MEL-2 = assay: Cytotoxicity against human SK-MEL-2 cells assessed as growth inhibition at 10 uM after 48 hrs by sulphorhodamine B assay; conditions: SK-MEL-2, 48 h, read-out: GI; outline: as §1

Q: With `COc1ccc(-c2c3c(nc4nc[nH]c(=O)c24)C(C)CCC3)cc1` (stereo unspecified) as the compound, how does the inhibition of growth at 10 µM (Hs-578T) read?
A: < 10%

Q: What about the inhibition of growth at 10 µM (HL-60(TB)) of the same compound?
A: < 10%

Q: What about the inhibition of growth at 10 µM (U-251) of the same compound?
A: 19%

Q: What about the inhibition of growth at 10 µM (RXF 393) of the same compound?
A: < 10%

Q: And the inhibition of growth at 10 µM (SNB-75)?
A: 34.3%

Q: And the inhibition of growth at 10 µM (CCRF-CEM)?
A: < 10%

Q: What about the inhibition of growth at 10 µM (LOX IMVI) of the same compound?
A: < 10%

Q: And the inhibition of growth at 10 µM (MCF7)?
A: < 10%

Q: What about the inhibition of growth at 10 µM (IGROV-1) of the same compound?
A: < 10%

Q: What about the inhibition of growth at 10 µM (HOP-92) of the same compound?
A: < 10%

Q: And the inhibition of growth at 10 µM (OVCAR-4)?
A: < 10%

Q: And the inhibition of growth at 10 µM (T47D)?
A: < 10%

Q: And the inhibition of growth at 10 µM (CAKI-1)?
A: < 10%

Q: What about the inhibition of growth at 10 µM (HT-29) of the same compound?
A: < 10%

Q: What about the inhibition of growth at 10 µM (HCT-15) of the same compound?
A: 13.7%

Q: And the inhibition of growth at 10 µM (UO-31)?
A: < 10%

Q: What about the inhibition of growth at 10 µM (OVCAR-5) of the same compound?
A: < 10%

Q: And the inhibition of growth at 10 µM (NCI/ADR-RES)?
A: 20%

Q: What about the inhibition of growth at 10 µM (MDA-MB-468) of the same compound?
A: 21.5%

Q: And the inhibition of growth at 10 µM (K562)?
A: < 10%

Q: What about the inhibition of growth at 10 µM (M14) of the same compound?
A: < 10%

Q: What about the inhibition of growth at 10 µM (RPMI-8226) of the same compound?
A: < 10%

Q: And the inhibition of growth at 10 µM (SF-295)?
A: < 10%

Q: What about the inhibition of growth at 10 µM (SK-OV-3) of the same compound?
A: < 10%

Q: And the inhibition of growth at 10 µM (MOLT-4)?
A: < 10%

Q: And the inhibition of growth at 10 µM (NCI-H522)?
A: 20.8%

Q: What about the inhibition of growth at 10 µM [1] of the same compound?
A: < 10%

Q: What about the inhibition of growth at 10 µM (SNB-19) of the same compound?
A: < 10%

Q: What about the inhibition of growth at 10 µM (UACC-62) of the same compound?
A: < 10%

Q: What about the inhibition of growth at 10 µM (A498) of the same compound?
A: < 10%

Q: What about the inhibition of growth at 10 µM (MDA-MB-435) of the same compound?
A: < 10%

Q: And the inhibition of growth at 10 µM (A549)?
A: < 10%

Q: What about the inhibition of growth at 10 µM (DU-145) of the same compound?
A: < 10%

Q: And the inhibition of growth at 10 µM (PC-3)?
A: < 10%

Q: What about the inhibition of growth at 10 µM (SF-268) of the same compound?
A: < 10%

Q: And the inhibition of growth at 10 µM (SK-MEL-5)?
A: < 10%

Q: And the inhibition of growth at 10 µM (ACHN)?
A: < 10%

Q: What about the inhibition of growth at 10 µM (NCI-H23) of the same compound?
A: 13.8%

Q: What about the inhibition of growth at 10 µM (HCT-116) of the same compound?
A: < 10%

Q: And the inhibition of growth at 10 µM (SR)?
A: < 10%

Q: And the inhibition of growth at 10 µM (SK-MEL-2)?
A: < 10%
